Shown are actives, neighbours in structure and some others; about 2.3% of the full set was active somewhere.
TPT1 inh: Candida albicans TPT1 enzyme inhibitors, primary screen, biochemical, fluorescence polarization. tRNA 2'-phosphotransferase TPT1 (Candida albicans SC5314). recombinant caTPT1, FP RNA substrate dephosphorylation. inhibition, % at 5 µM. 0.81% of 300,000 active;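 active means inhibition above the mean of all tested compounds plus 3 SD, set per screening campaign, cut at about 24% in these data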
Myeloid diff 2: induction of myeloid progenitor differentiation, primary screen, cell-based, flow cytometry, MLPCN library; ER-HoxA9 myeloid progenitors, lysozyme-GFP differentiation; calls only at 10 µM; 1% of 360,000 active; AID 624256, 2012;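 active means normalized GFP-positive differentiation at or above the plate's own cutoff, the solvent-only control mean plus 3 SD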;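 further: cells exposed to compound for four days before flow analysis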
CSN inh: inhibitors of CSN-mediated cullin deneddylation, primary screen, biochemical, fluorescence polarization, uHTS; Purified CSN, SCF-Nedd8-OG deneddylation; inhibition, % at 12.5 µM; 0.38% of 360,000 active;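 active means pattern-corrected inhibition above about 35%, with an unprinted fluorescence ratio check between 0.5 and 1.5, limit read from the data, passing the limit was not always enough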
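Schedule: reaction 90 min, room temperature / Assay system: HEK293T-derived human Csn5 enzyme / Input: Csn5 at 0.24 nM final / Measure: inhibition of Csn5 cleavage, % / Control set: substrate-only high control, full reaction low control / Technique: fluorescence polarization of the substrate / Buffer or medium: Tris/NaCl/DTT buffer, pH 7.5 / Reagent: SCFSkp2-Nedd8OG substrate at 10 nM final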
HNF4A DNA FP: change in binding of human HNF4A to DNA, primary screen, biochemical, fluorescence polarization, FITC-DNA | 0.3% of 360,000 active | AID 1224865, 2016 | activity change, % at 10 µM | 1 h; in the data active means activity change above about 30%, passing the limit was not always enough
Target sequence (P41235 whole entry, looked up): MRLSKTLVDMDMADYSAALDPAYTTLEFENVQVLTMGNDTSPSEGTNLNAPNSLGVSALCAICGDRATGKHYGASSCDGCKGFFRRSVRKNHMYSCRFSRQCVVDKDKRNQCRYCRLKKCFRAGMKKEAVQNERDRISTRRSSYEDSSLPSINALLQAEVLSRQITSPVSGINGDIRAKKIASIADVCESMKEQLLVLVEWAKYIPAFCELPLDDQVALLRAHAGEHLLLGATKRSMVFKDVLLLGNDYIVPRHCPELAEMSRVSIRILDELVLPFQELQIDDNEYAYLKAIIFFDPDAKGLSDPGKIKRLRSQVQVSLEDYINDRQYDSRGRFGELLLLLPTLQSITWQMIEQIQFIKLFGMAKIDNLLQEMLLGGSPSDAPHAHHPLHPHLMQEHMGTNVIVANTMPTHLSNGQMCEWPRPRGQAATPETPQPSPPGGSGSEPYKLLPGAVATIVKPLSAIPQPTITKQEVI
Rpn11 inh: Rpn11 (PSMD14) deubiquitinase inhibitors, primary screen, biochemical, fluorescence polarization, uHTS | 26S proteasome non-ATPase regulatory subunit 14 (Homo sapiens), O00487 | human 26S proteasome, Ub4-pepOG fluorescence polarization; 20S core pre-blocked with epoxomicin | inhibition, % at 20 µM | 0.59% of 360,000 active;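 active means inhibition at 20 µM, scaled to each plate's controls, above about 33%, limit read from the data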
Hits are given with their value; i = inactive; ? = inconclusive; nt = no result shown; + = active, no number.

SMILES	TPT1 inh	Myeloid diff 2	CSN inh	HNF4A DNA FP	Rpn11 inh
CCCN1C(=O)/C(=C2/C=Cc3ccccc3N2CC)SC1=S	i	+	i	i	i
O=C(CSc1nnc(-c2ccc(F)cc2)o1)N1CCN(C(=O)c2ccco2)CC1	i	?	i	i	i
CCOC(=O)C(=CNc1ccc2c(c1)c1ccccc1n2CC)C(=O)OCC	i	i	i	36	i
C[C@H]1C=C(C(=O)N2CCOCC2)O[C@@H](OCc2ccc(CO)cc2)C1	i	+	i	i	i
Cc1cc(-c2csc(NC(=O)c3ccc(C#N)cc3)n2)c(C)n1Cc1ccco1	i	i	40.6	i	i
NC(=O)C(C1=CCCCC1)c1ccccc1 (stereo unspecified)	nt	i	i	i	i
COc1ccc(-c2c(C#N)c(N)nc3sc(C(=O)c4ccc(C)cc4)c(N)c23)cc1	i	i	i	75	nt
COc1ccc(C(=O)N=c2sc3c(C)ccc(OC)c3n2C)cc1	i	+	i	i	i
COC(=O)C1=CN(c2cccc(OCc3ccccc3)c2)C(N)=C(C#N)C1c1cccc(F)c1 (stereo unspecified)	nt	i	i	i	nt
O=C(CCS(=O)(=O)c1ccccc1)Nc1nc(-c2cccs2)cs1	i	+	i	i	i
COc1ccc(Cn2c(O)c(/C=N/NC(=O)c3cccnc3)c3ccccc3c2=O)cc1	nt	i	i	44	nt
O=C1NC(=Nc2cccc(O)c2)S/C1=C\c1cccc([N+](=O)[O-])c1	i	i	i	i	i
Cn1nc(-c2ccc(C(=O)Nc3ccc(F)cc3)cc2)c2ccccc2c1=O	i	i	44	i	i
CC(=O)Nc1c(C)ccc(CNC(=O)COc2cc(C)ccc2C)c1C	i	i	i	i	i
O=C(Nc1ccc(-c2nc3ccccc3[nH]2)cc1)c1ccco1	i	i	i	i	i
CN(Cc1ccccc1)CC(O)COc1ccc(CNCCc2cccnc2)cc1 (stereo unspecified)	i	i	i	i	i
CCCN1/C(=C2/SC(=S)N(CC)C2=O)C=Cc2ccccc21	i	i	i	i	i
CCc1nc2ccc(C(=O)NCC3CCCCC3)cn2c1N(C)Cc1nccs1	nt	i	i	i	i
Cc1ccc(Cl)cc1NC(=O)CCN1C(=O)C2C3CCC(C3)C2C1=O (stereo unspecified)	i	i	i	i	i
CN=CC1=C(O)c2ccccc2C1=O	i	i	i	i	i
CCC(=O)Nc1nc(C)c(Oc2ccccc2)c(=O)[nH]1	i	?	105	i	i
CCCOc1ccc(C2/C(=C(/O)c3ccc(F)cc3)C(=O)C(=O)N2CCCN(C)C)cc1 (stereo unspecified)	i	i	39	i	i
O=C(NN=C1CCCCCCCCCCC1)c1ccccc1F	i	i	i	i	i
N#Cc1c(NC(=O)c2ccccc2)sc2c1CCC2	i	nt	i	i	i
CCCCN(C(=O)c1ccccc1Cl)C(CC(C)C)c1nc2ccccc2[nH]1 (stereo unspecified)	nt	i	i	i	i
SMILES	TPT1 inh	Myeloid diff 2	CSN inh	HNF4A DNA FP	Rpn11 inh
COc1ccc(S(=O)(=O)NNC(=O)c2sccc2-n2cccc2)cc1	i	i	i	31	i
CC(=O)Nc1ccc(NS(=O)(=O)c2ccc3[nH]c(=O)[nH]c3c2)cc1	i	+	i	i	i
CCOC(=O)N1CCN(C2CC(=O)N(c3ccc(Cl)c(Cl)c3)C2=O)CC1 (stereo unspecified)	i	i	i	i	i
O=C(CCc1nc2ccccc2c(=O)[nH]1)Nc1cc(Cl)ccc1N1CCCCC1	nt	+	i	i	i
COc1ccc(NC(=O)[C@@H]2O[C@H](CO)[C@H](O)[C@H](O)[C@H]2O)cc1F	nt	i	i	i	i
COc1ccc2c(C)cc(SCc3c(C)noc3C)nc2c1	i	+	i	i	i
COc1ccc(CC(=O)Nc2cccc(S(=O)(=O)N3CCCCCC3)c2)cc1OC	i	+	i	i	i
